The results in this text go back to ChEMBL document CHEMBL1126301, “Anti-HIV-I activity of linked lexitropsins” (J Med Chem, 1992).

In data set [1] the test system is Murine leukemia virus. In words: Inhibitory activity on moloney murine leukemia retrovirus. The data set is classed as functional. Summed up:
(§1)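 SC-1 cells (3.5 × 10⁴ mL⁻¹) seeded in 5% FBS-MEM 1 day ahead. Compound dilutions added in triplicate, then 20-40 pfu Moloney virus per well, shaken at 0, 30 and 60 min. Incubated 5 days, 37 °C, 5% CO₂; viability checked for toxicity. Then UV 3 min, XC cells overlaid (2 × 10⁵ mL⁻¹), 4 days, 0.5% crystal violet stain, plaques counted. MIC₅₀ interpolated between two dilutions.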

Data set [2] has as its system CCRF-CEM. In words: (§2) Inhibitory activity against T4-lymphocytes (CEM cell line) infected with HIV-1; moderate. The format is functional, cell-based. The conditions noted are these: Homo sapiens.
Data set [3] has as its system Murine leukemia virus. The experiment in a line: Concentration inhibiting moloney murine leukemia retrovirus. The format is functional. In a few lines:
as §1

Data set [4] is described as follows: Therapeutic index(TI) was measured as ratio of TD50 and MIC50 (Retrovirus). The conditions noted are these: retroviridae.
The test system of data set [5] is CCRF-CEM. In words: Inhibitory activity against T4-lymphocytes (CEM cell line) infected with HIV-1; active. The format is functional, cell-based. As to conditions: Homo sapiens.
Data set [6] relates to CCRF-CEM. The experiment in a line: Inhibition of T4-lymphocytes (CEM cell line) infected with HIV-1. The format is functional, cell-based. As to conditions: Homo sapiens.
Data set [7] deals with HIV-1. The experiment in a line: Therapeutic index (TI) was measured as ratio of IC50 and EC50 (HIV-1). The conditions noted are these: human immunodeficiency virus 1; read-out: TI50.
The subject of data set [8] is Human immunodeficiency virus 1. The experiment in a line: Inhibitory activity against HIV-1 in T4-lymphocytes (CEM cell line). As to conditions: Human immunodeficiency virus 1, CCRF-CEM. The format is functional, organism-based.
In data set [9] the test system is Human immunodeficiency virus 1. The data set is described as §2. The format is functional, organism-based. The conditions noted are these: CCRF-CEM.

The source made the active and inactive calls. No cut-off for these calls is given here. A value given as a limit tells only on which side of the number the result lay.

For orientation: IC50 means the concentration that inhibits the measured activity by half. Low readings indicate greater potency, high ones weaker potency. The EC50 is the concentration that produces a half-maximal response. Low readings indicate an effect from little substance, high ones a need for much substance.

In [1], `Cl.Cl.Cn1cc(NC(=O)c2cc(NC(=O)c3cc(NC(=O)c4cncc(C(=O)Nc5cc(C(=O)Nc6cc(C(=O)Nc7cc(C(=O)NCCC(=N)N)n(C)c7)n(C)c6)n(C)c5)c4)cn3C)cn2C)cc1C(=O)NCCC(=N)N` registered a TD50 of over 100 µg/mL. For the same compound, the Activity entry in data set [2] is given as “Moderate”. The compound also came in with an MIC50 in data set [3] of over 100 µg/mL.
In the case of `Cl.Cl.Cn1cc(NC(=O)c2cc(NC(=O)c3cc(NC(=O)c4cccc(C(=O)Nc5cc(C(=O)Nc6cc(C(=O)Nc7cc(C(=O)NCCC(=N)N)n(C)c7)n(C)c6)n(C)c5)c4)cn3C)cn2C)cc1C(=O)NCCC(=N)N`, in data set [1], the TD50 was over 100 µg/mL. The TI in data set [4] was 2 TD50/MIC50. Also, the outcome in data set [5] was Active. In [3], this compound showed an MIC50 of over 50 µg/mL.
`Cn1cc(NC(=O)c2cc(NC(=O)c3ccc(C(=O)Nc4cc(C(=O)Nc5cc(C(=O)NCCC(=N)N)n(C)c5)n(C)c4)cc3)cn2C)cc1C(=O)NCCC(=N)N`: the IC50 in [6] came out at 17.9 µM. Further, the outcome in data set [5] was Active. Moreover, the selectivity ratio in [7] is 14.8. In addition, the concentration for a half-maximal effect (EC50) in data set [8] came out at 1.21 µM.
Compound `Cn1cc(NC(=O)c2cc(NC(=O)[C@H]3CCC(N)=N3)c[nH]2)cc1C(=O)NCCC(=N)N` had an IC50 in data set [6] of 750 µM. The Activity result in data set [2] is “Moderate”. Besides, the selectivity ratio in data set [7] amounted to 8.2. In [8], this compound displayed an EC50 of 91 µM.
For `Cn1cc(NC(=O)c2cc(NC(=O)c3cc(NC(=O)CCCCCCCCC(=O)Nc4cc(C(=O)Nc5cc(C(=O)Nc6cc(C(=O)NCCC(=N)N)n(C)c6)n(C)c5)n(C)c4)cn3C)cn2C)cc1C(=O)NCCC(=N)N`, the Activity result in data set [9] was “Moderate”.
`Cn1cc(NC(=O)c2cc(NC(=O)CCCCCCCCCC(=O)Nc3cc(C(=O)Nc4cc(C(=O)NCCC(=N)N)n(C)c4)n(C)c3)cn2C)cc1C(=O)NCCC(=N)N`: in data set [6], the IC50 is 57 µM. The Activity result in data set [2] is on record as “Moderate”. For the same compound, the selectivity ratio in data set [7] was 14.6. In data set [8], this compound registered an EC50 of 3.9 µM.
With `Cl.Cl.Cl.Cn1cc(NC(=O)c2cc(NC(=O)c3cc(NC(=O)c4cc(C(=O)Nc5cc(C(=O)Nc6cc(C(=O)Nc7cc(C(=O)NCCC(=N)N)n(C)c7)n(C)c6)n(C)c5)cc(C(=O)Nc5cc(C(=O)Nc6cc(C(=O)Nc7cc(C(=O)NCCC(=N)N)n(C)c7)n(C)c6)n(C)c5)c4)cn3C)cn2C)cc1C(=O)NCCC(=N)N`, the TD50 in data set [1] was over 100 µg/mL. Further, the TI in data set [4] is on record as over 1.6 TD50/MIC50. The MIC50 in [3] is 62.8 µg/mL.
As for `Cn1cc(NC(=O)c2cc(NC(=O)[C@@H]3CCC(N)=N3)c[nH]2)cc1C(=O)NCCC(=N)N`, in data set [6], half-maximal inhibition (IC50) was put at 750 µM. Also, the Activity result in data set [2] is “Moderate”. The selectivity ratio in data set [7] was determined as 8.5. In [8], this compound yielded an EC50 of 88 µM.
For the compound `Cl.Cl.Cn1cc(NC(=O)c2cc(NC(=O)c3cc(NC(=O)C4CCC4C(=O)Nc4cc(C(=O)Nc5cc(C(=O)Nc6cc(C(=O)NCCC(=N)N)n(C)c6)n(C)c5)n(C)c4)cn3C)cn2C)cc1C(=O)NCCC(=N)N` (stereo unspecified), in data set [1], the TD50 worked out at 83.5 µg/mL. The TI in data set [4] came out at 1.7 TD50/MIC50. The Activity entry in data set [2] was “Moderate”. In data set [3], this compound registered an MIC50 of over 50 µg/mL.
